Screening results (PubChem BioAssay)
CRFR2-BP antag: blocks CRF-induced signaling of the CRF-BP/CRF-R2 complex; HEK293 CRF-R2/CRF-BP, CRF-induced calcium fluorescence; inhibition, % at 11.8 µM; 350,000 compounds, 0.59% hits; AID 588475;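 active = inhibition of the ligand-induced calcium signal above about 50% at the single tested concentration, limit read from the data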
DDE Tn6 FP inh: disrupts Tn6 cyclic peptide binding to fibrin D-Dimer-E complex; 370,000 compounds, 0.21% hits; AID 720509; Fibrin DD(E) TRITC-Tn6 fluorescence polarization displacement; inhibition, % at 8.3 µM;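 active = inhibition above a per-campaign cutoff: mean of compounds within control limits plus 3 SD, cut at about 15% in these data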
Target sequence (P02675 whole entry, looked up): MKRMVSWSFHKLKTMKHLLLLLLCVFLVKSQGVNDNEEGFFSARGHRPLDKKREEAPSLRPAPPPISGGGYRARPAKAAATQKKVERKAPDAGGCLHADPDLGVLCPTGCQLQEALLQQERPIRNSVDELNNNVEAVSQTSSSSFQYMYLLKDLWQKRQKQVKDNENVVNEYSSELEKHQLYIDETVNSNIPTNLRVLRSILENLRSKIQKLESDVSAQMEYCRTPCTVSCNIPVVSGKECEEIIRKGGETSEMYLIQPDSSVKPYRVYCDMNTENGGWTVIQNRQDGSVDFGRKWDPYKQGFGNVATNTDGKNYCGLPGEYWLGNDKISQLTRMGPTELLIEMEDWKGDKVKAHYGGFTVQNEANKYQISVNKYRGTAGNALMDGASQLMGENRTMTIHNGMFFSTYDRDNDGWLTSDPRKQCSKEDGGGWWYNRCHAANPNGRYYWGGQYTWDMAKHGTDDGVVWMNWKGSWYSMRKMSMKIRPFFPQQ
CRFR2-BP ag: CRF-BP/CRF-R2 complex agonism | HEK293 CRF-R2/CRF-BP, calcium dye fluorescence (FLIPR); percent of saturating CRF peptide response | activation, % at 13.2 µM | 350,000 compounds, 0.46% hits | AID 588473;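 active = activation of at least 50%, plus an integration ratio under a set limit after plate pattern correction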
Tn7 DDE FP: inhibitors of Tn7 peptide binding to human fibrin DD(E); P02675; FP displacement of FITC-Tn7 peptide from fibrin DD(E); 0% = median of compound wells per plate; inhibition, % at 8.3 µM; 370,000 compounds, 0.13% hits; AID 720508;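 active = inhibition above the mean of compounds falling within the control limits plus 3 SD of them, cut at about 14% in these data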
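System: human fibrin DD(E); quantity: Fibrin-DD(E) at 2 µM final; also added: fluorescent Tn7 probe at 0.1 µM; compound dosing: single nominal test concentration of 8.3 µM per compound; schedule: 10 min preincubation, 3 h with tracer, room temperature; detection: fluorescence polarization of the labelled Tn7 tracer; repeats: one replicate per compound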
DDE Tn7 confirm: DD(E)-Tn7 binding inhibition, FP confirmation. FP displacement of TRITC-Tn7 peptide from DD(E); 0% set at plate's compound-well median. 460 compounds, 5% hits. shares compounds with Tn7 DDE FP. inhibition, % at 8.3 µM;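 active = inhibition above the campaign cutoff, the mean of compounds within control limits plus 3 SD, cut at about 14% in these data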;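 note: displacers lower polarization since freed probe rises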
DDE Tn7 FP ctr: counter-screen for inhibitors of Tn7 peptide binding to fibrin DD(E); shares compounds with Tn7 DDE FP; TRITC-Tn7 probe displacement, fluorescence polarization; inhibition, % at 8.3 µM; 460 compounds, 3% hits; AID 720633;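 active = inhibition above the cutoff, the mean of compounds lying between the control bounds plus 3 SD of those compounds, cut at about 17% in these data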
Tn6 DDE ctr: counter-screen hit for Tn6 peptide-fibrin DD(E) binding disruption. inhibition, % at 8.3 µM. AID 720621. shares compounds with DDE Tn6 FP inh. TRITC-Tn6 fluorescence polarization displacement; 0% = median of compound wells, not DMSO. 680 compounds, 2% hits;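 active = inhibition above the mean of test compounds lying between the control limits plus 3 SD of those, cut at about 14% in these data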
Tn6 DDE conf: confirmation of inhibitors of Tn6 binding to human fibrin DD(E); AID 720631; inhibition, % at 8.3 µM; 680 compounds, 10% hits; shares compounds with DDE Tn6 FP inh; FP displacement of TRITC-Tn6 peptide from DD(E); 0% = per-plate median of test wells;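 active = inhibition above the mean of compounds lying within the control limits plus 3 SD, cut at about 16% in these data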
A number is an active result; . = inactive; / = no result given; ! = not active in a repeat. Rows were chosen to be rich in hits. Some 1.3% of all compounds tested hit in one or more screens of this group.

SMILES	CRFR2-BP antag	DDE Tn6 FP inh	CRFR2-BP ag	Tn7 DDE FP	DDE Tn7 confirm	DDE Tn7 FP ctr	others
COC(=O)[C@]12C[C@H](CC(=O)NCC34CC5CC(CC(C5)C3)C4)C(=O)N(Cc3ccc4c(c3)OCO4)C1=C[C@H](C(C)C)O[C@@H]2C1CC1	/	.	/	.	/	/
O=C1c2cccn2CC2Cc3ccccc3N12 (stereo not given)	/	.	/	.	/	/
COc1ccccc1N(CC(=O)NCCSCc1ccccc1)S(C)(=O)=O	.	.	.	14	.	.
CCN(CC)C(=O)CC[C@@H]1CC[C@]2(CCCN(S(C)(=O)=O)C2)O1	/	.	/	.	/	/
O=C1C=C(NNC(=O)c2cccnc2)CC(c2ccco2)C1 (stereo not given)	.	.	.	16	.	.
COC(=O)[C@]12C[C@H](CC(=O)NCc3ccc(OC)c(OC)c3)C(=O)N(Cc3ccc(Cl)cc3Cl)C1=C[C@H](C1CCCC1)O[C@@H]2C	/	.	/	.	/	/
Cc1ccc(S(=O)(=O)Nc2ccccc2C=Nc2cccc(C)c2C)cc1	.	.	.	.	/	/
CC(=O)Nc1ccc(NC(=O)[C@@H](NC(=O)c2ccccc2F)C(C)C)cc1	.	.	.	15	.	.
CCOC(=O)c1oc2cccc(O)c2c1CN(Cc1ccccc1)C(C)=O	.	.	.	14	.	.
COc1cccc(OC)c1C(=O)Nc1sc2c(c1C#N)CCC2	.	.	.	14	.	.
CN(Cc1ccc2c(c1)CCCN2C)C(=O)[C@@H](Cc1ccccc1)NC(=O)[C@H]1O[C@@H](n2ccc(=O)[nH]c2=O)[C@H](O)[C@@H]1O	/	.	/	.	/	/
COC(=O)CC1(C(=O)OC)Nc2cc(Cl)c(Cl)cc2S(=O)(=O)N1O (stereo not given)	.	124	.	88	60	58	Tn6 DDE ctr=60;Tn6 DDE conf=58
CC(C)(C)OC(=O)/C=C/[C@H](CCCCl)Sc1ccc(C(C)(C)C)cc1	/	.	/	.	/	/
CCCC(=O)Nc1ccc(Br)c(Cl)c1	.	.	.	.	/	/
O=C(Cc1ccccc1)NC1CCCCN(Cc2cccc(Cl)c2)C1=O (stereo not given)	/	.	/	.	/	/
Cc1ccc2c(c1)[C@H]1[C@H](CO2)[C@H](c2ccccc2)[C@]2(C)C(=O)N(Cc3ccc(F)cc3)CC(=O)N12	.	.	.	27	14	.
Cc1ccccc1Nc1nc(N)nc(COC(=O)c2ccccc2)n1	.	.	.	.	/	/
CC(=O)Oc1ccc2c(c1)C(=O)c1ccccc1CO2	.	.	.	14	.	.
COc1ccc(NC(=S)N2CCN(Cc3ccccc3)CC2)c(OC)c1	.	.	.	15	.	.
CNC(=O)Cn1ncc2c(C)n(Cc3ccc(C)cc3)c(C)c2c1=O	.	.	.	14	.	.
CCCCNS(=O)(=O)CC1NCc2ccccc21 (stereo not given)	/	.	/	.	/	/
COC(=O)C[C@H]1CC[C@@H]2[C@H](COc3ccc(NS(C)(=O)=O)cc3C(=O)N2C)O1	/	.	/	.	/	/
COc1cc(/C=C2\NC(=S)N(C)C2=O)ccc1O	.	.	.	.	/	/
COC(=O)c1ccc(Cn2c(C)c(C(=O)NCc3ccc(C#N)cc3)sc2=O)o1	/	.	/	14	.	.
COc1cc(OC)c(CNC2CCCCCC2)cc1Br	.	.	.	15	.	.
CCOC(=O)C1(Cc2cccc(F)c2)CCN(Cc2ccon2)CC1	.	.	.	14	.	.
O=C(NCCc1cccc(F)c1)c1cc2ccccn2n1	/	.	/	.	/	/
COC(=O)[C@H](C(C)C)N1Cc2nnn(Cc3ccc(C)cc3)c2-c2cc(F)ccc2S1(=O)=O	/	.	/	.	/	/
CC1=CC(C)(C)NC(=S)N1c1cccc(C)c1	.	.	.	14!	.	.
CCc1cccc2c(C(C)c3ccccc3O)c[nH]c12 (stereo not given)	/	.	/	.	/	/
